Reference: ChEMBL document CHEMBL4689842, “EUbOPEN Chemogenomics Library wave 1” (2021)
“And” between values parts separate entries of the source, which are not always exact repeats. Identical values can stand only once.

System: HEK-293T
Test: Multiplex assay against HEK293T;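 on Population Tubulin-Different-Phenotype (%): share of the cells with healthy nuclei that show this phenotype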
Type: toxicity, cell-based
Details: human
In short: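 Cells stained live at seeding with Hoechst33342, BioTracker Green Microtubule Cytoskeleton Dye, MitoTracker Red and Annexin V Alexa Fluor 680 were imaged on a CQ1 microscope at 37°C and 5% CO2 after compound addition. Their classification by CellPathfinder machine-learning gating ran from Hoechst high-intensity objects versus normal cells, to healthy, pyknosed or fragmented nuclei among normal cells, to mitotic or apoptotic among pyknosed cells. Tubulin, mitochondrial-mass and membrane-permeability phenotypes are per cents of healthy-nucleus cells.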

[1] = 12 h, 1 µM, compound concentration 1 uM, replicate 1
[2] = 12 h, 1 µM, compound concentration 1 uM, replicate 2
[3] = 12 h, 10 µM, compound concentration 10 uM, replicate 1
[4] = 12 h, 10 µM, compound concentration 10 uM, replicate 2
[5] = 24 h, 1 µM, compound concentration 1 uM, replicate 1
[6] = 24 h, 1 µM, compound concentration 1 uM, replicate 2
[7] = 24 h, 10 µM, compound concentration 10 uM, replicate 1
[8] = 24 h, 10 µM, compound concentration 10 uM, replicate 2
[9] = 48 h, 10 µM, compound concentration 10 uM, replicate 1
[10] = 48 h, 10 µM, compound concentration 10 uM, replicate 2

SMILES: C[C@@]1(C(=O)Nc2ccc(F)nc2)CCCN1c1nc(Nc2cc(C3CC3)n[nH]2)c2cccn2n1 [BMS-754807]
- Population Apoptotic (%) [1]: 24%
- Population Fragmented Nuclei (%) [1]: 19%
- Population Healthy Nuclei (%) [1]: 38%
- Population Hoechst High Intensity Objects (%) [1]: 25%
- Population Membrane Permeable-Phenotype (%) [1]: 7%
- Population Mitochondria Different-Phenotype (%) [1]: 32%
- Population Mitotic Cells (%) [1]: 75%
- Population Normal (%) [1]: 74%
- Population Pyknosed Nuclei (%) [1]: 42%
- Population Tubulin-Different-Phenotype (%) [1]: 68%
- Total Cell Count [1]: 622
- Population Apoptotic (%) [2]: 20%
- Population Fragmented Nuclei (%) [2]: 3%
- Population Healthy Nuclei (%) [2]: 72%
- Population Hoechst High Intensity Objects (%) [2]: 12%
- Population Mitochondria Different-Phenotype (%) [2]: 57%
- Population Mitotic Cells (%) [2]: 80%
- Population Normal (%) [2]: 87%
- Population Pyknosed Nuclei (%) [2]: 23%
- Population Tubulin-Different-Phenotype (%) [2]: 92%
- Total Cell Count [2]: 768
- Population Fragmented Nuclei (%) [3]: 13% and 14%
- Population Hoechst High Intensity Objects (%) [3]: 17% and 19%
- Population Membrane Permeable-Phenotype (%) [3]: 9% and 4%
- Population Normal (%) [3]: 82% and 80%
- Population Pyknosed Nuclei (%) [3]: 71% and 26%
- Total Cell Count [3]: 259 and 598
- Population Fragmented Nuclei (%) [4]: 7% and 3%
- Population Hoechst High Intensity Objects (%) [4]: 9% and 6%
- Population Membrane Permeable-Phenotype (%) [4]: 10% and 3%
- Population Mitotic Cells (%) [4]: 51%
- Population Normal (%) [4]: 90% and 93%
- Population Tubulin-Different-Phenotype (%) [4]: 94% and 44%
- Population Apoptotic (%) [5]: 25%
- Population Fragmented Nuclei (%) [5]: 18%
- Population Healthy Nuclei (%) [5]: 56%
- Population Hoechst High Intensity Objects (%) [5]: 20%
- Population Membrane Permeable-Phenotype (%) [5]: 8%
- Population Mitochondria Different-Phenotype (%) [5]: 32%
- Population Mitotic Cells (%) [5]: 74%
- Population Normal (%) [5]: 79%
- Population Pyknosed Nuclei (%) [5]: 25%
- Population Tubulin-Different-Phenotype (%) [5]: 79%
- Total Cell Count [5]: 652
- Population Apoptotic (%) [6]: 17%
- Population Fragmented Nuclei (%) [6]: 3%
- Population Healthy Nuclei (%) [6]: 82%
- Population Hoechst High Intensity Objects (%) [6]: 9%
- Population Membrane Permeable-Phenotype (%) [6]: 10%
- Population Mitochondria Different-Phenotype (%) [6]: 44%
- Population Mitotic Cells (%) [6]: 82%
- Population Normal (%) [6]: 90%
- Population Pyknosed Nuclei (%) [6]: 13%
- Population Tubulin-Different-Phenotype (%) [6]: 95%
- Total Cell Count [6]: 865
- Population Apoptotic (%) [7]: 70% and 26%
- Population Fragmented Nuclei (%) [7]: 17% and 14%
- Population Hoechst High Intensity Objects (%) [7]: 14% and 19%
- Population Membrane Permeable-Phenotype (%) [7]: 2% and 5%
- Population Mitotic Cells (%) [7]: 29% and 73%
- Population Normal (%) [7]: 85% and 80%
- Population Tubulin-Different-Phenotype (%) [7]: 94% and 44%
- Total Cell Count [7]: 284 and 562
- Population Fragmented Nuclei (%) [8]: 6% and 8%
- Population Hoechst High Intensity Objects (%) [8]: 10% and 8%
- Population Membrane Permeable-Phenotype (%) [8]: 10% and 4%
- Population Mitotic Cells (%) [8]: 30% and 81%
- Population Normal (%) [8]: 89% and 91%
- Population Tubulin-Different-Phenotype (%) [8]: 95% and 56%
- Population Apoptotic (%) [9]: 65%
- Population Fragmented Nuclei (%) [9]: 17%
- Population Healthy Nuclei (%) [9]: 7%
- Population Hoechst High Intensity Objects (%) [9]: 15%
- Population Membrane Permeable-Phenotype (%) [9]: 15%
- Population Mitochondria Different-Phenotype (%) [9]: 94%
- Population Mitotic Cells (%) [9]: 34%
- Population Normal (%) [9]: 84%
- Population Pyknosed Nuclei (%) [9]: 74%
- Population Tubulin-Different-Phenotype (%) [9]: 94%
- Total Cell Count [9]: 290
- Population Apoptotic (%) [10]: 78%
- Population Fragmented Nuclei (%) [10]: 4%
- Population Healthy Nuclei (%) [10]: 57%
- Population Hoechst High Intensity Objects (%) [10]: 7%
- Population Membrane Permeable-Phenotype (%) [10]: 3%
- Population Mitochondria Different-Phenotype (%) [10]: 85%
- Population Mitotic Cells (%) [10]: 21%
- Population Normal (%) [10]: 92%
- Population Pyknosed Nuclei (%) [10]: 37%
- Population Tubulin-Different-Phenotype (%) [10]: 96%
- Total Cell Count [10]: 199
